Measurements taken from ChEMBL document CHEMBL1129477, “Structure-activity relationships of the quinolone antibacterials against mycobacteria: effect of structural changes at N-1 and C-7” (J Med Chem, 1996).
In brackets after ≈: the same amount, converted by molar mass.

Experiments:
Assay type in all cases: functional
Escherichia coli = assay: Anti-bacterial activity was tested against Gram-negative EC-1 bacterium
Procedure, shortened: (§1)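 Standard microtitration MIC determination (µg/mL) against four representative Gram-negative and Gram-positive bacterial strains.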

Pseudomonas aeruginosa = assay: Anti-bacterial activity tested against Gram-negative PA-7 bacterium; procedure, shortened: as §1
[1] = tested on: Mycolicibacterium smegmatis; assay: Anti-bacterial activity tested against Mycobacterium smegmatis (ATCG 19420)
Streptococcus pyogenes = assay: Anti-bacterial activity tested against Gram-positive SP1-1 bacterium; procedure, shortened: as §1
[2] = tested on: Mycolicibacterium fortuitum; assay: Anti-bacterial activity tested against Mycobacterium fortuitum (ATCG 6841)
Staphylococcus aureus = assay: Anti-bacterial activity was tested against Gram-positive SA-13 bacterium; procedure, shortened: as §1

SMILES	MIC (Escherichia coli)	MIC (Pseudomonas aeruginosa)	MIC [1]	MIC (Streptococcus pyogenes)	MIC [2]	MIC (Staphylococcus aureus)
CNCC1CCN(c2cc3c(cc2F)c(=O)c(C(=O)O)cn3C(C)C)C1 (stereo unspecified)	3.1 µg/mL (≈ 8.58 µM)	> 3.1 µg/mL	8 µg/mL (≈ 22.1 µM)	3.1 µg/mL (≈ 8.58 µM)	2 µg/mL (≈ 5.53 µM)	3.1 µg/mL (≈ 8.58 µM)
CC1(CN)CCN(c2cc3c(cc2F)c(=O)c(C(=O)O)cn3C2CC2)C1 (stereo unspecified)	0.4 µg/mL (≈ 1.11 µM)	0.4 µg/mL (≈ 1.11 µM)	0.06 µg/mL (≈ 0.167 µM)	0.05 µg/mL (≈ 0.139 µM)	< 0.03 µg/mL	0.1 µg/mL (≈ 0.278 µM)
CCN1CCN(c2cc3c(cc2F)c(=O)c(C(=O)O)cn3C2CC2)CC1 [ENROFLOXACIN]	0.05 µg/mL (≈ 0.139 µM)	0.8 µg/mL (≈ 2.23 µM)	0.13 µg/mL (≈ 0.362 µM)	0.8 µg/mL (≈ 2.23 µM)	0.06 µg/mL (≈ 0.167 µM)	0.2 µg/mL (≈ 0.556 µM)
CCn1cc(C(=O)O)c(=O)c2cc(F)c(N3CCNCC3)cc21 [NORFLOXACIN]	0.1 µg/mL (≈ 0.313 µM)	0.8 µg/mL (≈ 2.51 µM)	2 µg/mL (≈ 6.26 µM)	> 3.1 µg/mL	0.5 µg/mL (≈ 1.57 µM)	3.1 µg/mL (≈ 9.71 µM)
C[C@@H]1CN(c2c(F)c(N)c3c(=O)c(C(=O)O)cn(C4CC4)c3c2F)C[C@H](C)N1 [SPARFLOXACIN]	0.025 µg/mL (≈ 0.0637 µM)	0.8 µg/mL (≈ 2.04 µM)	0.13 µg/mL (≈ 0.331 µM)	0.1 µg/mL (≈ 0.255 µM)	0.06 µg/mL (≈ 0.153 µM)	0.05 µg/mL (≈ 0.127 µM)
CC1CN(c2cc3c(cc2F)c(=O)c(C(=O)O)cn3-c2ccc(F)cc2F)CCN1 (stereo unspecified) [TEMAFLOXACIN]	0.1 µg/mL (≈ 0.24 µM)	0.8 µg/mL (≈ 1.92 µM)	0.5 µg/mL (≈ 1.2 µM)	0.4 µg/mL (≈ 0.958 µM)	0.13 µg/mL (≈ 0.311 µM)	0.4 µg/mL (≈ 0.958 µM)
